The values that follow come from ChEMBL document CHEMBL1765016, “Indolylarylsulfones as HIV-1 non-nucleoside reverse transcriptase inhibitors: new cyclic substituents at indole-2-carboxamide” (J Med Chem, 2011).

Series [1] has as its system Human immunodeficiency virus type 1 reverse transcriptase (Human immunodeficiency virus 1), Q72547 [K103N]. Put plainly: Ratio of compound IC50 to efavirenz IC50 for HIV1 reverse transcriptase K103N mutant.
The subject of series [2] is Human immunodeficiency virus 2. As to the kind of experiment: Antiviral activity against HIV2 isolate ROD infected in human CEM cells assessed as inhibition of virus-induced cytopathicity after 4 days by microscopic analysis. The note with it: Human immunodeficiency virus 2, ISOLATE ROD, CCRF-CEM, 96 h. The class given is functional, organism-based. The gist of the method: (§1)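 CEM cells (~3 × 10⁵ cells/mL) infected with ~100 CCID₅₀ virus per mL, seeded into wells with compound dilutions. Syncytia (giant cell) formation scored microscopically after 4 days at 37 °C. EC₅₀ is the concentration protecting cells by 50%. Values are means of two experiments in triplicate.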

For series [3], the system named is Human immunodeficiency virus 1. Put plainly: Antiviral activity against wild type HIV1 3B infected in human CEM cells assessed as inhibition of virus-induced cytopathicity after 4 days by microscopic analysis. In kind it is functional, organism-based. The note with it: Human immunodeficiency virus 1, 3B, CCRF-CEM, 96 h. The gist of the method: as §1
The target in series [4] is Human immunodeficiency virus type 1 reverse transcriptase (Human immunodeficiency virus 1, UniProt Q72547, Y181I). As to the kind of experiment: Inhibition of HIV1 reverse transcriptase Y181I mutant expressed in Escherichia coli assessed as incorporation of [3H]dTTP into poly(rA)/oligo(dT) by scintillation counting. The gist of the method:
(§2)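 The RT was recombinant p66(His)/p51 heterodimer, mutant form, expressed in E. coli. TCA-precipitable radioactivity on GF/C filters was read by scintillation. IC50 is the concentration giving 50% inhibition.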

The target in series [5] is Human immunodeficiency virus type 1 reverse transcriptase (Human immunodeficiency virus 1, UniProt Q72547, K103N). As to the kind of experiment: Inhibition of HIV1 reverse transcriptase K103N mutant expressed in Escherichia coli assessed as incorporation of [3H]dTTP into poly(rA)/oligo(dT) by scintillation counting. The gist of the method: as §2
The target in series [6] is Human immunodeficiency virus type 1 reverse transcriptase (Human immunodeficiency virus 1, UniProt Q72547, L100I). Put plainly: Inhibition of HIV1 reverse transcriptase L100I mutant expressed in Escherichia coli assessed as incorporation of [3H]dTTP into poly(rA)/oligo(dT) by scintillation counting. The gist of the method:
as §2

Series [7] deals with Human immunodeficiency virus type 1 reverse transcriptase (Human immunodeficiency virus 1, UniProt Q72547). As to the kind of experiment: Inhibition of HIV1 wild type reverse transcriptase expressed in Escherichia coli assessed as incorporation of [3H]dTTP into poly(rA)/oligo(dT) by scintillation counting. The gist of the method: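 Template was poly(rA)/oligo(dT) 10:1 (0.3 μM 3′-OH ends) with 10 μM [³H]dTTP, at 37 °C. TCA-precipitable counts were taken on GF/C filters. IC₅₀ is 50% inhibition of RT activity.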

A short description of series [8]: Selectivity index, CC50 for human CEM cells to IC50 for HIV1 3B. The class given is functional, CCRF-CEM. The gist of the method:
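Ratio of CC₅₀ (Coulter count, mock-infected CEM) to EC₅₀ (CEM, HIV-1 IIIB, microscopic syncytia scoring at day 4).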

Series [9] in a line: Cytotoxicity against human CEM cells by coulter counter analysis. The note with it: CEM (CCRF-CEM) cells. The class given is cell-based. The method, boiled down:
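Mock-infected CEM cultures with compound, cell number counted by Coulter counter as percent of untreated control. CC₅₀ (50% reduction in proliferation) was read from plots against concentration. Values are means of two experiments in triplicate.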

In series [10] the test system is Human immunodeficiency virus 1. As to the kind of experiment: Antiviral activity against HIV1 harboring reverse transcriptase E138K mutant infected in human MT-4 cells assessed as inhibition of virus-induced cytopathicity after 4 days by MTT assay. The class given is functional, organism-based. As to conditions: Human immunodeficiency virus 1, MT4, 96 h. The gist of the method: (§3)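 MT-4 cells at 1 × 10⁵ cells/mL were infected with RT-mutant HIV-1 at a multiplicity of infection of 0.02. They were plated at once with serial compound dilutions (DMSO stocks of 50 mM or higher). […] Virus stocks had been titrated in MT-4 cells as CCID50.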

The subject of series [11] is Human immunodeficiency virus 1. As to the kind of experiment: Antiviral activity against HIV1 harboring reverse transcriptase Y188L mutant infected in human MT-4 cells assessed as inhibition of virus-induced cytopathicity after 4 days by MTT assay. The class given is functional, organism-based. As to conditions: Human immunodeficiency virus 1, MT4, 96 h. The gist of the method:
as §3

Series [12] concerns Human immunodeficiency virus 1. Put plainly: Antiviral activity against HIV1 harboring reverse transcriptase Y181C mutant infected in human MT-4 cells assessed as inhibition of virus-induced cytopathicity after 4 days by MTT assay. The note with it: Human immunodeficiency virus 1, MT4, 96 h. The class given is functional, organism-based. The method, boiled down: as §3
Series [13] relates to Human immunodeficiency virus 1. Put plainly: Antiviral activity against […] harboring reverse transcriptase K103N mutant infected in human MT-4 cells assessed as inhibition of virus-induced cytopathicity after 4 days by MTT assay. The class given is functional, organism-based. The note with it: Human immunodeficiency virus 1, MT4, 96 h. The gist of the method:
as §3

The test system of series [14] is Human immunodeficiency virus 1. As to the kind of experiment: Antiviral activity against HIV1 harboring reverse transcriptase L100I mutant infected in human MT-4 cells assessed as inhibition of virus-induced cytopathicity after 4 days by MTT assay. As to conditions: Human immunodeficiency virus 1, MT4, 96 h. In kind it is functional, organism-based. The method, boiled down: as §3
Background: Damage to the host cells serves as the signal in cytopathic effect assays.

Series [15] relates to Human immunodeficiency virus 1. Put plainly: Antiviral activity against wild type HIV1 3B infected in human MT-4 cells assessed as inhibition of virus-induced cytopathicity after 4 days by MTT assay. In kind it is functional, organism-based. The note with it: Human immunodeficiency virus 1, 3B, MT4, 96 h. The method, boiled down:
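MT-4 cells at 1 × 10⁵ cells/mL, infected at MOI 0.02 (virus titrated as CCID₅₀ in MT-4), dispensed immediately onto serial compound concentrations (DMSO stocks ≥50 mM). Viable cells counted by MTT after 4 days at 37 °C. EC₅₀ is the concentration giving 50% protection of cell viability. Values are means of at least three experiments.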

Series [16] deals with Human immunodeficiency virus 1. As to the kind of experiment: Antiviral activity against HIV1 clade A UG273 infected in PHA-stimulated human PBMC assessed as inhibition of p24 production after 10 to 12 days by ELISA. As to conditions: Human immunodeficiency virus 1, clade A UG273. In kind it is functional, organism-based. The gist of the method:
(§4)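 PHA-stimulated (2 μg/mL, 3 days, 37 °C) donor PBMC blasts, washed in PBS, seeded 0.5 × 10⁶ cells/well in RPMI 1640 with 10% fetal calf serum and IL-2 (25 units/mL) containing varying compound concentrations; virus added at 250 pg p24/mL final. Supernatant collected days 10-12 and assayed for HIV-1 core antigen.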

Series [17] concerns Human immunodeficiency virus 1. Put plainly: Antiviral activity against HIV1 clade B BaL infected in PHA-stimulated human PBMC assessed as inhibition of p24 production after 10 to 12 days by ELISA. In kind it is functional, organism-based. As to conditions: Human immunodeficiency virus 1, clade B BaL. The gist of the method: as §4
(In general: ELISA stands for enzyme-linked immunosorbent assay.)

The subject of series [18] is Human immunodeficiency virus 1. Put plainly: Antiviral activity against HIV1 clade C DJ259 infected in PHA-stimulated human PBMC assessed as inhibition of p24 production after 10 to 12 days by ELISA. The class given is functional, organism-based. The note with it: Human immunodeficiency virus 1, clade C DJ259. The gist of the method: as §4
Series [19] relates to Human immunodeficiency virus 1. As to the kind of experiment: Antiviral activity against HIV1 clade A/E ID12 infected in PHA-stimulated human PBMC assessed as inhibition of p24 production after 10 to 12 days by ELISA. In kind it is functional, organism-based. As to conditions: Human immunodeficiency virus 1, clade A/E ID12. The gist of the method: as §4
Series [20] concerns Human immunodeficiency virus 1. As to the kind of experiment: Antiviral activity against HIV1 group O BCF06 infected in PHA-stimulated human PBMC assessed as inhibition p24 production after 10 to 12 days by ELISA. The class given is functional, organism-based. The note with it: Human immunodeficiency virus 1, group O BCF06. The gist of the method: as §4

As usually defined, the EC50 is the midpoint of the concentration-response curve. For orientation: IC50 means the concentration that gives 50% inhibition. A word on the CC50: it is the concentration at which the toxic effect on the cells reaches its halfway point. A high value points to lower toxicity to the cells.

`Cc1cc(C)cc(S(=O)(=O)c2c(C(=O)NCN3CCCCC3)[nH]c3ccc(Cl)cc23)c1`: in [1], the Ratio IC50 is above 160. The 50% effective concentration (EC50) in series [2] was above 2000 nM; in [3] it was 1.3 nM. The IC50 in [4] turned out to be 581 nM; in [5] it was 120 nM; in [6], 37 nM; in series [7], 8 nM. In addition, the “Selectivity Index” value in series [8] turned out to be 7615. In [9], this compound yielded a CC50 of 9900 nM.

Regarding `Cc1cc(C)cc(S(=O)(=O)c2c(C(=O)NCN3CCOCC3)[nH]c3ccc(Cl)cc23)c1`, the EC50 was above 2000 nM in [2]; 1.9 nM in series [3]; 14 nM in series [10]; 440 nM in [11]; 23 nM in [12]; 11 nM in [13]. Moreover, the EC50 was determined as 8 nM in [14]; 3.2 nM in series [15]; 0.1 nM in [16]; 0.1 nM in series [17]; 0.5 nM in [18]; 0.3 nM in [19]. Besides, the half-maximal effective concentration (EC50) in [20] amounted to 0.9 nM. For the same compound, the IC50 in series [4] was 5480 nM; in [5], 512 nM; in series [6], 117 nM; in series [7], 54 nM. Besides, the “Selectivity Index” value in series [8] is listed as 5789. The 50% cytotoxic concentration (CC50) in series [9] was 11000 nM.

Regarding `Cc1cc(C)cc(S(=O)(=O)c2c(C(=O)NCCn3cccc3)[nH]c3ccc(Cl)cc23)c1`, the concentration for a half-maximal effect (EC50) was above 10000 nM in [2]; 6.5 nM in [3]; 18 nM in series [10]; above 1000 nM in [11]; 67 nM in [12]; 15 nM in [13]. Further, the EC50 turned out to be 11 nM in series [14]; 15 nM in series [15]; 2.1 nM in series [16]; 2.3 nM in series [17]; 3.5 nM in series [18]; 2.9 nM in series [19]. For the same compound, the EC50 in series [20] is 3.2 nM. In addition, the IC50 was above 40000 nM in series [4], 85 nM in series [5], 34 nM in [6] and 14 nM in series [7]. Further, the “Selectivity Index” value in series [8] is recorded as 8308. This compound gave a CC50 in [9] of 54000 nM.
